Results reported in ChEMBL document CHEMBL3045425, “Isolation and identification of precocenes and piperitone from essential oils as specific inhibitors of trichothecene production by Fusarium graminearum” (J Agric Food Chem, 2009).
pIC50: −log10 of the molar value. Calls of active or inactive are those of the source. The calls are words filed in the database; no cut-off is given here.

Tests used:
Fusarium graminearum [1] = assay type: functional, organism-based
Fusarium graminearum [2] = test: Effect on deoxynivalenol synthetic pathway intermediates accumulation in Fusarium graminearum at 30 uM by TLC analysis; assay type: functional, organism-based
How it was run: (§1)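 Pooled broth (5 × 10 mL) was split into filtrate and mycelia. Filtrate was extracted with ethyl acetate and mycelia with methanol. n-Hexane and ethyl acetate fractions were examined spectroscopically for intermediate signals such as trichodiene.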

Fusarium graminearum [3] = test: Downregulation of Tri10 gene expression in Fusarium graminearum at 26.5 degC measured after 48 to 96 hr by quantitative-RT-PCR analysis; assay type: functional, organism-based
How it was run: (§2)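 SYEP liquid medium (5 mL/tube) inoculated with 1 × 10^5 spores and shaken at 300 rpm, 26.5 °C, with or without compound at 3 or 30 µM, for 48, 96 or 144 h. Total RNA was taken from the mycelia. SYBR Green real-time RT-PCR was run on cDNA from 0.005 µg RNA: 95 °C 10 min, then 40 cycles of 95 °C 15 s / 60 °C 1 min. β-tubulin mRNA was the reference; n = 3.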

Fusarium graminearum [4] = test: Downregulation of Tri6 gene expression in Fusarium graminearum at 26.5 degC measured after 48 to 96 hr by quantitative-RT-PCR analysis; assay type: functional, organism-based
How it was run: as §2

Fusarium graminearum [5] = test: Downregulation of Tri5 gene expression in Fusarium graminearum at 3 to 30 uM at 26.5 degC measured after 48 to 144 hr by quantitative-RT-PCR analysis; assay type: functional, organism-based
How it was run: as §2

Fusarium graminearum [6] = test: Downregulation of Tri4 gene expression in Fusarium graminearum at 3 to 30 uM at 26.5 degC measured after 48 to 144 hr by quantitative-RT-PCR analysis; assay type: functional, organism-based
How it was run: as §2

Fusarium graminearum [7] = assay type: functional, organism-based; remark: listed apart in the source
Fusarium graminearum [8] = test: Growth inhibition of Fusarium graminearum assessed as mycelial weight at 26.5 degC after 7 days; assay type: organism-based; details: in vivo, 168 h
How it was run: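 Methanolic sample added to 5 mL SYEP (sucrose 5%, yeast extract 0.1%, polypeptone 0.1%), final methanol 0.3%. Inoculated with 1 × 10^5 spores/tube and shaken at 300 rpm, 26.5 °C, for 7 days. Mycelia were collected on cheesecloth, washed with water, dried at 100 °C for 3 h and weighed.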

Fusarium graminearum [9] = test: microbe, parasite or virus in culture; assay type: functional, organism-based; details: 168 h
Fusarium culmorum = test: Inhibition of 3-acetyldeoxynivalenol production by Fusarium culmorum in liquid culture; assay type: functional, organism-based
Fusarium graminearum [10] = test: microbe, parasite or virus in culture; assay type: functional
Fusarium graminearum [11] = test: microbe, parasite or virus in culture; assay type: functional; remark: listed apart in the source
Fusarium graminearum [12] = test: Effect on deoxynivalenol synthetic pathway intermediates accumulation in Fusarium graminearum at 1000 uM by TLC analysis; assay type: functional, organism-based
How it was run: as §1

Fusarium graminearum [13] = test: Downregulation of Tri10 gene expression in Fusarium graminearum at 300 to 1000 uM measured after 72 hr by quantitative-RT-PCR analysis; assay type: functional, organism-based
How it was run: (§3)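 Spores (1 × 10^5/tube) grown in 5 mL SYEP medium with shaking at 300 rpm, 26.5 °C, for 72 h, with or without compound at 300 or 1000 µM. Mycelial total RNA was used for SYBR Green qRT-PCR on cDNA from 0.005 µg RNA: 95 °C 10 min, then 40 cycles of 95 °C 15 s / 60 °C 1 min. Normalised to β-tubulin mRNA; n = 3.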

Fusarium graminearum [14] = test: Downregulation of Tri6 gene expression in Fusarium graminearum at 300 to 1000 uM measured after 72 hr by quantitative-RT-PCR analysis; assay type: functional, organism-based
How it was run: as §3

Fusarium graminearum [15] = test: Downregulation of Tri5 gene expression in Fusarium graminearum at 300 to 1000 uM measured after 72 hr by quantitative-RT-PCR analysis; assay type: functional, organism-based
How it was run: as §3

Fusarium graminearum [16] = test: Downregulation of Tri4 gene expression in Fusarium graminearum at 300 to 1000 uM measured after 72 hr by quantitative-RT-PCR analysis; assay type: functional, organism-based
How it was run: as §3

COc1cc2c(cc1OC)OC(C)(C)C=C2 [PROCOCENE II]
IC50 (Fusarium graminearum [1]): 2 ppm
Activity (Fusarium graminearum [2]): inactive
inhibition (Fusarium graminearum [3]): Dose-dependent effect
inhibition (Fusarium graminearum [4]): Dose-dependent effect
inhibition (Fusarium graminearum [5]): Active
inhibition (Fusarium graminearum [6]): Active
IC50 (Fusarium graminearum [7]): 0.36 ppm
Activity (Fusarium graminearum [8]): Non-toxic
pIC50 (Fusarium graminearum [9]): 5.92

CC(=O)c1cccc2oc(=O)[nH]c12 [4-ACETYL-2-BENZOXAZOLINONE]
pIC50 (Fusarium culmorum): 5.40

COc1ccc2c(c1)OC(C)(C)C=C2 [PROCOCENE I]
inhibition at 152 ppm (Fusarium graminearum [10]): 25%
inhibition at 5.7 ppm (Fusarium graminearum [11]): 20%
IC50 (Fusarium graminearum [7]): 1.3 ppm
pIC50 (Fusarium graminearum [9]): 4.78

CC1=CC(=O)[C@@H](C(C)C)CC1 [(-)-PIPERITONE]
Activity (Fusarium graminearum [12]): inactive
inhibition (Fusarium graminearum [13]): Active
inhibition (Fusarium graminearum [14]): Active
inhibition (Fusarium graminearum [15]): Active
inhibition (Fusarium graminearum [16]): Active
inhibition at 152 ppm (Fusarium graminearum [10]): 25%
inhibition at 5.7 ppm (Fusarium graminearum [11]): 20%
IC50 (Fusarium graminearum [7]): 61.2 ppm
Activity (Fusarium graminearum [8]): Non-toxic
pIC50 (Fusarium graminearum [9]): 3.51
